3 compounds from ChEMBL document CHEMBL1833924, “HLE-inhibitory alkaloids with a polyketide skeleton from the marine-derived fungus Coniothyrium cereale” (J Nat Prod, 2011) can be followed below.

Active and inactive are the calls of the source. The rule behind the calls is not given here.

For one data set, the target named is T1, Papain (Carica papaya, UniProt P00784).
T1 sequence (P00784 whole entry): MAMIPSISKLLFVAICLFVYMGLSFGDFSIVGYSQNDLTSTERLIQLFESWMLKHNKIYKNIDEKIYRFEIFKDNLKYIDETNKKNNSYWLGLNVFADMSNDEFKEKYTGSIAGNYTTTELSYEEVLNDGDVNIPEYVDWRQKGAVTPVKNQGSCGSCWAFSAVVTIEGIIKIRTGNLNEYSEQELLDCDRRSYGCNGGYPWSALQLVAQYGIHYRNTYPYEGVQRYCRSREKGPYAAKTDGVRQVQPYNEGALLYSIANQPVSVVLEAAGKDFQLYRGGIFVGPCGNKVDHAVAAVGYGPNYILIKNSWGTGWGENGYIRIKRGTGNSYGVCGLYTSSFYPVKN
The experiment in a line: Inhibition of Carica papaya papain.

Data set [1] concerns Escherichia coli. Put plainly: Antibacterial activity against Escherichia coli assessed as zone of inhibition at 20 ug/disk after 24 hrs by agar diffusion assay. The class given is functional. The note with it: read-out: DIZ. A digest of the protocol: (§1)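 Paper discs loaded at 20 μg/disk were placed on agar seeded with each bacterium (Mycobacterium phlei, Staphylococcus aureus or Escherichia coli). Read-out was the diameter of the inhibition zone, recorded in mm.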

In data set [2] the test system is L929. The experiment in a line: Cytotoxicity against mouse L929 cells after 5 days by MTT assay. The class given is cell-based. The note with it: L929, 120 h. A digest of the protocol: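 MTT viability assay run on mouse fibroblast cells; result expressed as IC50 (μM).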
A general note: Tetrazolium dyes change colour on reduction, which living cells bring about.

The nature of data set [3]: Inhibition of porcine cholesterol esterase. Set-up: species or system Sus scrofa.
For another data set, the target named is Prothrombin (Homo sapiens, UniProt P00734). Put plainly: Inhibition of human thrombin.
For another data set, the target named is T2, Neutrophil elastase (Homo sapiens, UniProt P08246).
T2 sequence (P08246 whole entry): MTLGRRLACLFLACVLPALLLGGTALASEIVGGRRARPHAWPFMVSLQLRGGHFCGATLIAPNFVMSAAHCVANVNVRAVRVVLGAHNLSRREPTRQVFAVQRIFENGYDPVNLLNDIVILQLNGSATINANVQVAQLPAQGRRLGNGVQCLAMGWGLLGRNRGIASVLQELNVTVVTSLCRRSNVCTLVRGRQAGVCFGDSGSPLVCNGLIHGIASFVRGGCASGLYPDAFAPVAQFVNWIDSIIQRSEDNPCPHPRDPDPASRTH
Put plainly: Inhibition of human leukocyte elastase using MeOSuc-Ala-Ala-Pro-Val-para-nitroanilide chromogenic substrate after 10 mins spectrophotometrically. A digest of the protocol: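 Human leukocyte elastase enzyme inhibition assay; IC50 (μM) determined and reported as mean ± spread.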

Data set [4] deals with Mycolicibacterium phlei. The experiment in a line: Antibacterial activity against Mycobacterium phlei assessed as zone of inhibition at 20 ug/disk after 24 hrs by agar diffusion assay. Type of data set: functional. The note with it: read-out: DIZ. A digest of the protocol:
as §1
Background: In agar diffusion tests the substance spreads into inoculated agar from a disc or well.

Data set [5] relates to Staphylococcus aureus. The experiment in a line: Antibacterial activity against Staphylococcus aureus assessed as zone of inhibition at 20 ug/disk after 24 hrs by agar diffusion assay. The class given is functional. The note with it: read-out: DIZ. In outline: as §1
A further data set concerns the target Acetylcholinesterase (Electrophorus electricus, UniProt O42275). The experiment in a line: Inhibition of electric eel AChE.
A short description of data set [6]: Inhibition of bovine trypsin. Set-up: species or system Bos taurus.
Data set [7] can be described thus: Inhibition of bovine Chymotrypsin. Set-up: species or system Bos taurus.
Data set [8] has as its system Mycolicibacterium phlei. The experiment in a line: Antibacterial activity against Mycobacterium phlei at 20 uL after 24 hrs by agar diffusion assay. Type of data set: functional, organism-based.
Data set [9] concerns Staphylococcus aureus. The experiment in a line: Antibacterial activity against Staphylococcus aureus at 20 uL after 24 hrs by agar diffusion assay. Type of data set: functional, organism-based.
Data set [10] has as its system L929. The experiment in a line: Cytotoxicity against mouse L929 cells at 60 uL after 5 days by MTT assay. The class given is cell-based. The note with it: l929, 120 h.
The test system of data set [11] is Escherichia coli. Put plainly: Antibacterial activity against Escherichia coli at 20 ug/disk after 24 hrs by agar diffusion assay.

Chain of Acetylcholinesterase (O42275 whole entry): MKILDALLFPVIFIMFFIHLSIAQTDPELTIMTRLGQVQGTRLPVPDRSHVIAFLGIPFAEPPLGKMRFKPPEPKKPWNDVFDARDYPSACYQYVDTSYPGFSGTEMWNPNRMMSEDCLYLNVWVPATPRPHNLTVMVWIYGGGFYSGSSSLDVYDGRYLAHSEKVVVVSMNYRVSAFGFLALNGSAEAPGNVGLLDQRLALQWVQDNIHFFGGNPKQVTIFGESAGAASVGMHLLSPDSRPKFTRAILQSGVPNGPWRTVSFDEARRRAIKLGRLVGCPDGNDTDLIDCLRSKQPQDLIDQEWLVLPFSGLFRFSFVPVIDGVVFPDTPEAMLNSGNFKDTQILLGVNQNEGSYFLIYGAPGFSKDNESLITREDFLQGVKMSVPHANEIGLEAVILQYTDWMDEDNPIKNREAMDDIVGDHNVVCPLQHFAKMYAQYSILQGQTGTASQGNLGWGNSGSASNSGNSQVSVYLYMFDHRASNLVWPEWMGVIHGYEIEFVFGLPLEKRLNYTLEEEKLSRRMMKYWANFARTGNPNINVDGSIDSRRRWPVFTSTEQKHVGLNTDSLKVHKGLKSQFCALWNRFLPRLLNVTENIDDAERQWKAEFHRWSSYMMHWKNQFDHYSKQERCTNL

As usually defined, the IC50 is the concentration that inhibits the measured activity by half. As for `Cc1cc(O)cc2c1C1=C(C(=O)C2=O)C(C)(C)[C@H](C)O1`, the IC50 against Papain is above 50 µM; in the data set on L929 [2], 7.5 µM; in [3], above 50 µM; against Prothrombin, above 50 µM; against Neutrophil elastase, above 20 µM; against Acetylcholinesterase, above 50 µM. The 50% inhibitory concentration (IC50) in data set [6] and in data set [7] was above 50 µM each time. The zone of inhibition at 20 µg/disc in the data set with Escherichia coli [1] is 12 mm; in the data set with Mycolicibacterium phlei [4], 18 mm; with Staphylococcus aureus [5], 14 mm.
For `C[C@@H]1OC2=C(C(=O)C(=N)c3c(O)c(O)cc(C=O)c32)C1(C)C`, the IC50 at Papain was above 50 µM; in data set [3] it was above 50 µM; against Prothrombin, above 50 µM; at Neutrophil elastase, 3.01 µM; at Acetylcholinesterase it was above 50 µM; in [6] it was above 50 µM. In [7], this compound registered an IC50 above 50 µM. Besides, the outcome in the data set with Mycolicibacterium phlei [8], in the data set with Staphylococcus aureus [9] and with Escherichia coli [11] was inactive. Moreover, in the data set with L929 [10], the Activity result is on record as “Non-toxic”.
Turning to `Cc1cc(O)c2c3c(c(O)c4c(c13)O[C@@H](C)C4(C)C)NC2=O`, the IC50 on Papain is above 50 µM; in data set [3] it was above 50 µM; against Prothrombin, above 50 µM; against Neutrophil elastase, 9.28 µM; against Acetylcholinesterase, above 50 µM; in data set [6], above 50 µM. In data set [7], this compound displayed an IC50 above 50 µM. The result in the data set on Mycolicibacterium phlei [8], in the data set on Staphylococcus aureus [9] and in the data set with Escherichia coli [11] was inactive. Also, in the data set on L929 [10], the Activity result is listed as “Non-toxic”.
